Publication PMC8369490 (ACS Infectious Diseases, 2021)
≈ marks a conversion by molar mass, not a printed value.

Experiments:
[1] = system: E. coli MC4100 expressing FhuA ΔC/Δ4L; experiment: Growth inhibition of E. coli expressing open channel FhuA ΔC/Δ4L; type: cell-based, Escherichia coli; details: E. coli MC4100, LB, 10 h
[2] = system: σ^E cell envelope stress response (PrpoE-mNG reporter) in E. coli TOP10F′ cells expressing Hbp; experiment: σ^E stress reporter assay; type: cell-based; details: Escherichia coli, 3 h, read-out: stress reporter EC50 PrpoE-mNG
[3] = system: Rcs stress response (PrprA-mNG reporter) in E. coli TOP10F′ cells; experiment: Rcs stress reporter assay; type: cell-based; details: Escherichia coli, 3 h, read-out: stress reporter EC50 PrprA-mNG
How it was run: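 TOP10F′ with pUA66-PrprA-mNG, at OD600 0.05 in M9, dispensed onto a 1:3 test-compound dilution series in 384-well plates. Positive control is an Hbp-secretion inhibitor at 200 μM; DMSO is the negative control. After 3 h nonshaken incubation, OD600 and mNG fluorescence (ex 488/em 535 nm) measured. EC50 derived from OD600-corrected fluorescence.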

[4] = system: heat-shock response (PgroES-mNG reporter) in E. coli TOP10F′ cells; experiment: Heat-shock stress reporter assay; type: cell-based; details: Escherichia coli, 3 h, read-out: stress reporter EC50 PgroES-mNG
How it was run: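 TOP10F′ carrying pEH3-empty and pUA66-PgroES-mNG, at OD600 0.05 in M9, added to 384-well plates with a 1:3 test-compound dilution series. Positive-control wells hold cells with pEH3-ssTorA-Hbp induced by 40 μM IPTG; DMSO controls included. After 3 h nonshaken incubation, OD600 and mNG fluorescence (ex 488/em 535 nm) read. EC50 from OD600-corrected fluorescence.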

[5] = system: E. coli TOP10F′ cells; experiment: MIC in E. coli TOP10F′; type: cell-based; details: Escherichia coli, 10 h, read-out: toxicity E. coli MIC
How it was run: (§1)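 Broth dilution in LB or MHB-II. Bacteria grown to mid-log at 37 °C in flasks, diluted to OD600 0.001 and added 1:1 to medium with 2-fold increasing test compound (0.5% DMSO final). Incubated at 37 °C in a plate reader with continuous linear shaking; OD600 every 15 min for 10 h. MIC is the lowest concentration with no growth detectable by OD600 at 10 h.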

[6] = system: HEK293 cells; experiment: HEK293 cell toxicity; type: cell-based; details: 48 h, dose-response up to 60 μM; dash = no toxicity
How it was run: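 HEK293 cells kept in DMEM with 10% FBS at 37 °C, 5% CO2. Test compound dispensed as a 1:3 dilution series from DMSO stocks; DMSO as negative and tamoxifen as positive control. About 2000 cells per well incubated 48 h at 37 °C, 5% CO2, 90% humidity. Viability read with CellTiter-Glo reagent after 2 min shaking.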

[7] = system: Enterococcus faecium VRE; experiment: MIC against bacterial strains; type: cell-based; details: 10 h
How it was run: as §1

[8] = system: Staphylococcus aureus MRSA; experiment: MIC against bacterial strains; type: cell-based; details: 10 h
How it was run: as §1

[9] = system: Klebsiella pneumoniae; experiment: MIC against bacterial strains; type: cell-based; details: 10 h
How it was run: as §1

[10] = system: Acinetobacter baumannii; experiment: MIC against bacterial strains; type: cell-based; details: 10 h
How it was run: as §1

[11] = system: Pseudomonas aeruginosa; experiment: MIC against bacterial strains; type: cell-based; details: 10 h
How it was run: as §1

[12] = system: Enterobacter cloacae; experiment: MIC against bacterial strains; type: cell-based; details: 10 h
How it was run: as §1

[13] = system: Bacillus subtilis 168; experiment: MIC against bacterial strains; type: cell-based
How it was run: as §1

[14] = system: Escherichia coli (uropathogenic); experiment: MIC against bacterial strains; type: cell-based; details: 10 h
How it was run: as §1

[15] = system: Escherichia coli (K12); experiment: MIC against bacterial strains; type: cell-based; details: 10 h
How it was run: as §1

[16] = system: BAM complex (BamABCDE) reconstituted in proteoliposomes; experiment: OmpT folding in vitro assay with BAM proteoliposomes; type: biochemical, Escherichia coli; details: 100 μM compound, OmpT:SurA 1:42 versus 1:7
Sequence of BAM complex (BamABCDE) reconstituted in proteoliposomes (P77774 20-392): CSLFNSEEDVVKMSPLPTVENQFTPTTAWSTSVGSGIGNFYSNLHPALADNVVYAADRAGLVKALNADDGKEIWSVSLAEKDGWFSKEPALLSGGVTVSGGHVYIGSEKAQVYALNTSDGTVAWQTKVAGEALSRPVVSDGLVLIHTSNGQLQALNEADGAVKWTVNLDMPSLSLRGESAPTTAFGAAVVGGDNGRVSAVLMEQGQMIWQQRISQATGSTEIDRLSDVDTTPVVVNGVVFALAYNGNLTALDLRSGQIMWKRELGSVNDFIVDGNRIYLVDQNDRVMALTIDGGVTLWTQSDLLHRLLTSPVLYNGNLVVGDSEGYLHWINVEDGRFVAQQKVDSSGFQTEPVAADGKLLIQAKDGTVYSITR
Sequence of BAM complex (BamABCDE) reconstituted in proteoliposomes (P0A903 25-344, further chain): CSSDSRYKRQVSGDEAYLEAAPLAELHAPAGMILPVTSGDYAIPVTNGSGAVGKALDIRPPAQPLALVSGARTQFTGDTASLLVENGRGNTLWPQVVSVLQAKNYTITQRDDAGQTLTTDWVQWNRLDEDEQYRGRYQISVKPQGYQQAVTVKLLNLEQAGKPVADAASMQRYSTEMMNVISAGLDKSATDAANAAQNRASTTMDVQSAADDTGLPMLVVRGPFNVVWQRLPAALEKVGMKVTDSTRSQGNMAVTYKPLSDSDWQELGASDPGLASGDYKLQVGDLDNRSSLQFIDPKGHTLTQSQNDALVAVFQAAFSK
Sequence of BAM complex (BamABCDE) reconstituted in proteoliposomes (P0A937 20-113, further chain): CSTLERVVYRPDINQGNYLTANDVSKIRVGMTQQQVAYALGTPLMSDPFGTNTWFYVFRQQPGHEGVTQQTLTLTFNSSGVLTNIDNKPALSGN
Sequence of BAM complex (BamABCDE) reconstituted in proteoliposomes (P0AC02 20-245, further chain): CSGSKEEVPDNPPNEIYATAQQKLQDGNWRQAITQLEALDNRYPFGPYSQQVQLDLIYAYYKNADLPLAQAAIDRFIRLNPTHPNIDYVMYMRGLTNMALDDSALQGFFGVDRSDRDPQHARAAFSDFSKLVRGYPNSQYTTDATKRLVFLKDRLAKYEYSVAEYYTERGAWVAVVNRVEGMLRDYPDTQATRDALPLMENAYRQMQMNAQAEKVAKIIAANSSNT
How it was run: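 BAM proteoliposomes (His-tag-purified BamABCDE in DDM, reconstituted into E. coli polar lipids) with test compound and fluorogenic peptide in Tris/HCl, pH 6.5, preincubated 5 min at 30 °C. Mixed with a second subreaction of SurA plus guanidine-denatured OmpT at 1:7 or 1:42 OmpT:SurA. Fluorescence (ex 330/em 430 nm) read every 20 s for 80 min at 30 °C. Linear-phase slopes from three replicates, as % of DMSO.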

[17] = target: OmpT protease (Escherichia coli, UniProt P09169); experiment: OmpT protease activity, compound added after OmpT folding was completed; type: biochemical; details: 100 μM, added 2 h after start of folding reaction
Sequence of OmpT protease (P09169 21-317): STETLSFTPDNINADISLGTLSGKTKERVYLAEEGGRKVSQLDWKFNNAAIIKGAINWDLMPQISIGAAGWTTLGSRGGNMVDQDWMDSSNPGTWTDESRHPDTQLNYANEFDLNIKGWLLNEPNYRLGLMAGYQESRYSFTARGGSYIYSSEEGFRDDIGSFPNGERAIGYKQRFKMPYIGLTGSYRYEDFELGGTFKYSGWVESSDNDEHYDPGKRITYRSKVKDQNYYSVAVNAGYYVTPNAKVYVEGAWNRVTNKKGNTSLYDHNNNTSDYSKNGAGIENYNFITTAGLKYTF
How it was run: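 BAM proteoliposomes (2 μM) mixed with SurA (140 μM) and denatured OmpT (20 μM) subreactions in Tris/HCl, pH 6.5, and held 2 h at 30 °C to prefold OmpT. Then combined with a subreaction of test compound (200 μM) or DMSO plus fluorogenic peptide; concentrations are per subreaction. Cleavage read at ex 330/em 430 nm for 80 min at 30 °C. Slope-based activity relative to DMSO.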

[18] = system: E. coli MC4100 cells; experiment: Potentiation of antibiotics; type: cell-based, Escherichia coli; details: E. coli MC4100, LB, 10 h
[19] = system: E. coli MC4100 bamA101; experiment: Growth inhibition of bamA101 knockdown strain versus wild-type; type: cell-based, Escherichia coli; details: E. coli MC4100 bamA101, MHB-II, 10 h
How it was run: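 Wild-type MC4100 and bamA101 knockdown cells grown to mid-log at 37 °C, diluted to OD600 0.001 and mixed 1:1 with MHB-II containing 2-fold increasing test compound (0.5% DMSO final) in 96-well plates. Incubated at 37 °C with continuous linear shaking; OD600 read every 15 min. The 10 h OD600 is expressed as % growth versus DMSO-treated cells (100%).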

[20] = system: OMP levels in E. coli TOP10F′ cells; experiment: Cell envelope protein analysis; type: cell-based, Escherichia coli
How it was run: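 TOP10F′ cells grown 3 h in LB in flasks with one concentration of test compound. Cells pelleted, sonicated on ice in 10 mM Tris-HCl, 3 mM EDTA, pH 8.0 with protease inhibitors. Envelopes pelleted at 200 000g for 1 h at 4 °C and solubilised overnight at 4 °C in TBS with 1% DDM. SDS-PAGE and immunoblots, loading corrected by OD600; 3 independent experiments.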

[21] = system: secretion of autotransporter Hbp in E. coli MC1601 degP::S210A; experiment: Hbp secretion analysis; type: cell-based, Escherichia coli; details: Western blotting
How it was run: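 MC1061 degP::S210A cells grown in M9 to mid-log, diluted to OD600 0.1, mixed 1:1 with M9 containing test compound or DMSO (0.5% final). Hbp induced from pEH3 with 40 μM IPTG at 37 °C with shaking. Cells spun 5000g for 5 min; supernatant TCA-precipitated overnight at 4 °C. Lysates and medium run on 11% SDS-PAGE, immunoblotted (Hbp passenger, Hbp β-barrel, DegP), loading OD600-corrected.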

[22] = 0.25× MIC, cell envelopes, Western blotting

## CN[C@H](CC(C)C)C(=O)N[C@H]1C(=O)N[C@@H](CC(N)=O)C(=O)N[C@H]2C(=O)N[C@H]3C(=O)N[C@H](C(=O)N[C@H](C(=O)O)c4cc(O)cc(O)c4-c4cc3ccc4O)[C@H](O)c3ccc(c(Cl)c3)Oc3cc2cc(c3O[C@@H]2O[C@H](CO)[C@@H](O)[C@H](O)[C@H]2O[C@H]2C[C@](C)(N)[C@H](O)[C@H](C)O2)Oc2ccc(cc2Cl)[C@H]1O [vancomycin, reference compound]
[1]
  permeability upon FhuA ΔC/Δ4L expression: clearly increased

## Nc1cc(-c2nc3c(c(NCc4ccccc4)n2)CC(N)CC3)ccn1 (stereo not shown) [compound 14, 2-(2-aminopyridin-4-yl)-N4-benzyl-5,6,7,8-tetrahydroquinazoline-4,6-diamine]
[2]
  EC50: > 60 µM
[3]
  EC50: 12 µM
[4]
  EC50: > 60 µM
[5]
  MIC: 100 µM (≈ 34.6 µg/mL)
[6]
  toxicity HEK293 LD50: 60 µM
[7]
  MIC: > 200 µM
[8]
  MIC: > 200 µM
[9]
  MIC: > 200 µM
[10]
  MIC: 100 µM (≈ 34.6 µg/mL)
[11]
  MIC: 200 µM (≈ 69.3 µg/mL)
[12]
  MIC: > 200 µM
[13]; Bacillus subtilis 168, 10 h, highest concentration tested 200 μM
  MIC: >200 µM
[13]; Bacillus subtilis, 168, 10 h
  MIC: > 200 µM
[14]
  MIC: > 200 µM
[15]
  MIC: 100 µM (≈ 34.6 µg/mL)
[16]
  influence of 6-fold excess of SurA on the inhibiting effect of the compound: did not influence
[17]
  effect on OmpT protease activity when added after OmpT was folded: inhibiting effect
[18]; compound at 0.25× MIC (2: 12 μM, 14: 25 μM)
  fold decrease of MIC of vancomycin in presence of compound: 4 fold
[18]; compound at 0.25× MIC
  MICs of ampicillin and chloramphenicol in presence of compound: largely unaffected
[19]
  antimicrobial effect (MIC) in bamA101 mutant versus wild-type: enhanced antimicrobial effect
[1]
  effect of FhuA ΔC/Δ4L expression on MIC of the compound: did not affect
[20]; 0.25× MIC (2: 12 μM, 14: 25 μM), cell envelopes, Western blotting
  levels of the major β-barrel OMPs OmpF, OmpC, and OmpA compared to DMSO: dropped considerably
[20]; [22]
  level of BamA: severely reduced
  levels of lipoproteins BamB and LpoB: largely unaffected
[20]; PhoE expressed from pEH3, 0.25× MIC and 0.5× MIC, 3 h, seminative PAGE
  total levels of PhoE: reduced total levels of PhoE in a dose-dependent manner
[21]; 0.25× MIC, whole cell lysates
  Hbp processing in cells (pro-Hbp): accumulation of pro-Hbp
[21]; 2 and 14 at 0.25× MIC, spent medium
  amount of secreted Hbp passenger in the spent medium: decreased

## CC(=O)Nc1cc(-c2nc(O)c3c(n2)CCC(NC(=O)OC(C)(C)C)C3)ccn1 (stereo not shown) [compound 3]
[2]
  EC50: 7 µM
[3]
  EC50: 16 µM
[4]
  EC50: > 60 µM
[5]
  MIC: 25 µM (≈ 9.99 µg/mL)
[6]
  toxicity HEK293 LD50: 20 µM

## CCOC(=O)C1=C(O)CCC(NC(=O)OC(C)(C)C)C1 (stereo not shown) [compound 1]
[2]
  EC50: 1 µM
[3]
  EC50: 38 µM
[4]
  EC50: > 60 µM
[5]
  MIC: > 200 µM
